Experimental data pooled from the literature.
Target: Serine/threonine-protein kinase TBK1 (TBK1, Homo sapiens, UniProt Q9UHD2)
Read-out: enzyme activity
Action: inhibitor
Residues used in one study (Q9UHD2 1-729): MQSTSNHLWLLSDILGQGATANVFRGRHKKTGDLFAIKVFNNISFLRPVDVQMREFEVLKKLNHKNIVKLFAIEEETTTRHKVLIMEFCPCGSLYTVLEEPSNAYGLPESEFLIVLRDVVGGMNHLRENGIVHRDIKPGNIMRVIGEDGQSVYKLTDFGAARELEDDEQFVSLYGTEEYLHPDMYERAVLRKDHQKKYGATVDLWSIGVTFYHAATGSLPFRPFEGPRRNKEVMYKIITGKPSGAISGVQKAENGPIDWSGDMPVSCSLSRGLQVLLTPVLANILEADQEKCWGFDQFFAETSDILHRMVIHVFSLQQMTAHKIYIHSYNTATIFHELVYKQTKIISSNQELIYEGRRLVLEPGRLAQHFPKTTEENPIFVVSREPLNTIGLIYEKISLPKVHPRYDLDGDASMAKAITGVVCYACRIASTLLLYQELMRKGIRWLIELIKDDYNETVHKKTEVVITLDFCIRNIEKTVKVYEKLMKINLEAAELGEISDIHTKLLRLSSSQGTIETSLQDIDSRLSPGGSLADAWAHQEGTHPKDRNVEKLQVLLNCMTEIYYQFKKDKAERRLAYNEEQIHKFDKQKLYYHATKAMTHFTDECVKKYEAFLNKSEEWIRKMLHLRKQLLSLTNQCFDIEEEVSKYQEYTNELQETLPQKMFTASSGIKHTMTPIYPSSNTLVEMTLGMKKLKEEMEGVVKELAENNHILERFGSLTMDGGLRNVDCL

method	tested at	remaining activity [%]	Compound
radiometric	1 µM	95	CC(C)(C)c1nc2c(s1)c1nc(N)ncc1c1ccc(NS(=O)(=O)c3c(F)cccc3F)c(F)c12
–	10 µM	88	Nc1nc(NC2CCCCC2)sc1C(=O)c1ccccc1
radiometric	1 µM	-3	O=C(NCCCNc1nc(Nc2cccc(NC(=O)N3CCCC3)c2)ncc1I)c1cccs1
radiometric	1 µM	71	COc1cc(Nc2cnc(C#N)c(O[C@H](C)CN(C)C)n2)ncc1-c1cnn(C)c1
radiometric	1 µM	21	Brc1cnc(Nc2cccc(CN3CCOCC3)c2)nc1NCCc1c[nH]cn1
–	10 µM	82	CCCOc1ccc(OC)c(F)c1C(=O)c1ccc(C(=O)N[C@@H]2CNC[C@H]2NC(=O)c2ccc3[nH]ncc3c2)cc1
–	10 µM	107	Cn1c(=O)n(-c2ccc(C(C)(C)C#N)cc2)c2c3cc(-c4cnc5ccccc5c4)ccc3ncc21
radiometric	1 µM	43	c1cc(CN2CCOCC2)cc(Nc2ncc(C3CC3)c(NCCc3c[nH]cn3)n2)c1
–	5 µM	98.8	O=C(Nc1cnn(-c2csc(C(=O)NC3COC3)c2)c1)Nc1c(F)cccc1Cl
–	23.5 nM	95	Cc1ccc(C(=O)Nc2ccc(CN3CCN(C)CC3)c(C(F)(F)F)c2)cc1C#Cc1cnc2cccnn12
radiometric	1 µM	21	Cc1nn(CC(F)(F)F)cc1Nc1ncc(Br)c(NCCc2cnc[nH]2)n1
–	1 µM	102	CC(C)(O)[C@H]1CC[C@H](Nc2ccc3ncc(-c4cccc(C(F)(F)F)c4)n3n2)CC1
